Laboratory results from ChEMBL document CHEMBL1122046, “Quaternary heterocyclylamino beta-lactams: a generic alternative to the classical acylamino side chain” (1982).
≈ marks a conversion by molar mass, not a printed value.

System: Enterococcus faecalis
Experiment: Minimum inhibitory concentration against aerobic organisms Streptococcus faecalis strain 2864
Type: functional
Conditions: not given
Procedure, shortened: (§1)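 Agar-dilution MIC in µg/mL against aerobic bacterial strains on tryptocase soy agar, with inoculum applied as spots. Most series used 10^5 cfu per spot, and a later series used 10^4 cfu per spot. In some tables, footnoted strains were instead tested on Mueller-Hinton or nutrient agar. β-Lactamase-producing strains are flagged.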

Compound | MIC [µg/mL]
CC1(C)S[C@@H]2[C@H](NC(=O)[C@H](N)c3ccccc3)C(=O)N2[C@H]1C(=O)O [AMPICILLIN] | 6.25 (≈ 17.9 µM)
CC1(C)S[C@@H]2[C@H](NC(=O)Cc3ccccc3)C(=O)N2[C@H]1C(=O)O [PENICILLIN G] | 1.56 (≈ 4.67 µM)
CC(=O)OCC1=C(C(=O)O)N2C(=O)[C@@H](NC(=O)Cc3cccs3)[C@H]2SC1 [CEPHALOTHIN] | 8 (≈ 20.2 µM)

System: Staphylococcus aureus
Experiment: Inhibition zone diameter against aerobic organism Staphylococcus aureus strain 2314
Conditions: not given

Compound | zone diameter [mm]
CC(O)[C@H]1C(=O)N2C(C(=O)[O-])=C(SCCNc3cc[n+](C)cc3)C[C@H]12 (stereo not given in full) | 42

System: not listed separately
Experiment: Minimum inhibitory concentration against aerobic organism Salmonella schottmuelleri strain 2837
Type: functional
Conditions: Salmonella; read-out: MIC
Procedure, shortened: as §1

Compound | MIC [µg/mL]
CC1(C)S[C@@H]2[C@H](NC(=O)[C@H](N)c3ccccc3)C(=O)N2[C@H]1C(=O)O [AMPICILLIN] | 1.56 (≈ 4.46 µM)

System: Escherichia coli
Experiment: MIC against aerobic organism Escherichia coli strain 2891
Type: functional
Conditions: Escherichia coli; read-out: MIC
Procedure, shortened: as §1

Compound | MIC [µg/mL]
CC1(C)S[C@@H]2[C@H](NC(=O)[C@H](N)c3ccccc3)C(=O)N2[C@H]1C(=O)O [AMPICILLIN] | > 100
CC1(C)S[C@@H]2[C@H](NC(=O)Cc3ccccc3)C(=O)N2[C@H]1C(=O)O [PENICILLIN G] | > 100
CC(=O)OCC1=C(C(=O)O)N2C(=O)[C@@H](NC(=O)Cc3cccs3)[C@H]2SC1 [CEPHALOTHIN] | > 128

System: Proteus vulgaris
Experiment: Minimum inhibitory concentration against aerobic organism Proteus vulgaris strain 2829
Type: functional
Conditions: Proteus vulgaris; read-out: MIC
Procedure, shortened: as §1

MIC [µg/mL] | Compound
128 (≈ 323 µM) | CC(=O)OCC1=C(C(=O)O)N2C(=O)[C@@H](NC(=O)Cc3cccs3)[C@H]2SC1 [CEPHALOTHIN]

System: Proteus mirabilis
Experiment: Minimum inhibitory concentration against aerobic organism Proteus mirabilis strain 2830
Type: functional
Conditions: Proteus mirabilis; read-out: MIC
Procedure, shortened: as §1

MIC [µg/mL] | Compound
32 (≈ 80.7 µM) | CC(=O)OCC1=C(C(=O)O)N2C(=O)[C@@H](NC(=O)Cc3cccs3)[C@H]2SC1 [CEPHALOTHIN]

System: Enterobacter cloacae
Experiment: Minimum inhibitory concentration against aerobic organism Enterobacter cloacae 2646
Type: functional
Conditions: not given
Procedure, shortened: as §1

Compound | MIC [µg/mL]
CC1(C)S[C@@H]2[C@H](NC(=O)[C@H](N)c3ccccc3)C(=O)N2[C@H]1C(=O)O [AMPICILLIN] | > 100
CC1(C)S[C@@H]2[C@H](NC(=O)Cc3ccccc3)C(=O)N2[C@H]1C(=O)O [PENICILLIN G] | > 100
CC(=O)OCC1=C(C(=O)O)N2C(=O)[C@@H](NC(=O)Cc3cccs3)[C@H]2SC1 [CEPHALOTHIN] | > 128

System: not listed separately
Experiment: Minimum inhibitory concentration against aerobic organism Salmonella schottmuelleri 2837
Type: functional
Conditions: not given
Procedure, shortened: as §1

Compound | MIC [µg/mL]
CC1(C)S[C@@H]2[C@H](NC(=O)Cc3ccccc3)C(=O)N2[C@H]1C(=O)O [PENICILLIN G] | 3.12 (≈ 9.33 µM)

System: Klebsiella aerogenes
Experiment: Minimum inhibitory concentration against aerobic organism Enterobacter aerogenes strain 2828
Type: functional
Conditions: not given
Procedure, shortened: as §1

MIC [µg/mL] | Compound
32 (≈ 80.7 µM) | CC(=O)OCC1=C(C(=O)O)N2C(=O)[C@@H](NC(=O)Cc3cccs3)[C@H]2SC1 [CEPHALOTHIN]

System: Streptococcus pyogenes
Experiment: Inhibition zone diameter against aerobic organism Streptococcus pyogenes strain 2874
Conditions: not given

Compound | zone diameter [mm]
CC(O)[C@H]1C(=O)N2C(C(=O)[O-])=C(SCCNc3cc[n+](C)cc3)C[C@H]12 (stereo not given in full) | 37.5

System: Staphylococcus aureus
Experiment: Minimum inhibitory concentration against aerobic organism Staphylococcus aureus strain 2868
Type: functional
Conditions: Staphylococcus aureus; read-out: MIC
Procedure, shortened: as §1

Compound | MIC [µg/mL]
CC1(C)S[C@@H]2[C@H](NC(=O)[C@H](N)c3ccccc3)C(=O)N2[C@H]1C(=O)O [AMPICILLIN] | 25 (≈ 71.5 µM)
CC1(C)S[C@@H]2[C@H](NC(=O)Cc3ccccc3)C(=O)N2[C@H]1C(=O)O [PENICILLIN G] | 12.5 (≈ 37.4 µM)
CC(=O)OCC1=C(C(=O)O)N2C(=O)[C@@H](NC(=O)Cc3cccs3)[C@H]2SC1 [CEPHALOTHIN] | 0.06 (≈ 0.151 µM)

System: Staphylococcus aureus
Experiment: Minimum inhibitory concentration against aerobic organism Staphylococcus aureus strain 2865
Type: functional
Conditions: not given
Procedure, shortened: as §1

MIC [µg/mL] | Compound
0.015 (≈ 0.0378 µM) | CC(=O)OCC1=C(C(=O)O)N2C(=O)[C@@H](NC(=O)Cc3cccs3)[C@H]2SC1 [CEPHALOTHIN]

System: Klebsiella pneumoniae
Experiment: Minimum inhibitory concentration against aerobic organism Klebsiella pneumoniae strain 4005
Type: functional
Conditions: not given
Procedure, shortened: as §1

MIC [µg/mL] | Compound
0.25 (≈ 0.631 µM) | CC(=O)OCC1=C(C(=O)O)N2C(=O)[C@@H](NC(=O)Cc3cccs3)[C@H]2SC1 [CEPHALOTHIN]

System: Salmonella
Experiment: Inhibition zone diameter against aerobic organism Salmonella strain 826
Conditions: not given

Compound | zone diameter [mm]
CC(O)[C@H]1C(=O)N2C(C(=O)[O-])=C(SCCNc3cc[n+](C)cc3)C[C@H]12 (stereo not given in full) | 28

System: Pseudomonas aeruginosa
Experiment: Inhibition zone diameter against aerobic organism Pseudomonas aeruginosa strain 3350
Conditions: not given

Compound | zone diameter [mm]
CC(O)[C@H]1C(=O)N2C(C(=O)[O-])=C(SCCNc3cc[n+](C)cc3)C[C@H]12 (stereo not given in full) | 24.5

System: Serratia marcescens
Experiment: Inhibition zone diameter against aerobic organism Serratia marcescenes strain 2855
Conditions: not given

Compound | zone diameter [mm]
CC(O)[C@H]1C(=O)N2C(C(=O)[O-])=C(SCCNc3cc[n+](C)cc3)C[C@H]12 (stereo not given in full) | 26.5

System: Streptococcus pyogenes
Experiment: Minimum inhibitory concentration against aerobic organism Streptococcus pyogenes strain 3124
Type: functional
Conditions: not given
Procedure, shortened: as §1

Compound | MIC [µg/mL]
CC1(C)S[C@@H]2[C@H](NC(=O)[C@H](N)c3ccccc3)C(=O)N2[C@H]1C(=O)O [AMPICILLIN] | < 0.09

Same assay, conditions: Streptococcus pyogenes; read-out: MIC

Compound | MIC [µg/mL]
CC1(C)S[C@@H]2[C@H](NC(=O)Cc3ccccc3)C(=O)N2[C@H]1C(=O)O [PENICILLIN G] | < 0.39

System: Shigella sp.
Experiment: Minimum inhibitory concentration against aerobic organism Shigella species strain 2880
Type: functional
Conditions: not given
Procedure, shortened: as §1

Compound | MIC [µg/mL]
CC1(C)S[C@@H]2[C@H](NC(=O)[C@H](N)c3ccccc3)C(=O)N2[C@H]1C(=O)O [AMPICILLIN] | 6.25 (≈ 17.9 µM)
CC1(C)S[C@@H]2[C@H](NC(=O)Cc3ccccc3)C(=O)N2[C@H]1C(=O)O [PENICILLIN G] | 6.25 (≈ 18.7 µM)

System: Morganella morganii
Experiment: Disk zone diameter (25 ug/disk) against aerobic organism Morganella morganii strain 2834
Conditions: not given

Compound | zone diameter [mm]
CC(O)[C@H]1C(=O)N2C(C(=O)[O-])=C(SCCNc3cc[n+](C)cc3)C[C@H]12 (stereo not given in full) | 26

System: Pseudomonas aeruginosa
Experiment: Minimum inhibitory concentration against aerobic organism Pseudomonas aeruginosa strain 2835
Type: functional
Conditions: not given
Procedure, shortened: as §1

MIC [µg/mL] | Compound
> 128 | CC(=O)OCC1=C(C(=O)O)N2C(=O)[C@@H](NC(=O)Cc3cccs3)[C@H]2SC1 [CEPHALOTHIN]

System: Klebsiella pneumoniae
Experiment: Minimum inhibitory concentration against aerobic organism Klebsiella pneumoniae strain 2882
Type: functional
Conditions: Klebsiella pneumoniae; read-out: MIC
Procedure, shortened: as §1

Compound | MIC [µg/mL]
CC1(C)S[C@@H]2[C@H](NC(=O)[C@H](N)c3ccccc3)C(=O)N2[C@H]1C(=O)O [AMPICILLIN] | 50 (≈ 143 µM)
CC1(C)S[C@@H]2[C@H](NC(=O)Cc3ccccc3)C(=O)N2[C@H]1C(=O)O [PENICILLIN G] | 25 (≈ 74.8 µM)

System: Morganella morganii
Experiment: Minimum inhibitory concentration against aerobic organism Morganella morganii strain 2833
Type: functional
Conditions: Morganella morganii; read-out: MIC
Procedure, shortened: as §1

MIC [µg/mL] | Compound
> 128 | CC(=O)OCC1=C(C(=O)O)N2C(=O)[C@@H](NC(=O)Cc3cccs3)[C@H]2SC1 [CEPHALOTHIN]

System: Salmonella
Experiment: Minimum inhibitory concentration against aerobic organism Salmonella strain 3860
Type: functional
Conditions: not given
Procedure, shortened: as §1

MIC [µg/mL] | Compound
2 (≈ 5.04 µM) | CC(=O)OCC1=C(C(=O)O)N2C(=O)[C@@H](NC(=O)Cc3cccs3)[C@H]2SC1 [CEPHALOTHIN]

System: Klebsiella
Experiment: Inhibition zone diameter against aerobic organism Klebsiella species strain 2921
Conditions: not given

Compound | zone diameter [mm]
CC(O)[C@H]1C(=O)N2C(C(=O)[O-])=C(SCCNc3cc[n+](C)cc3)C[C@H]12 (stereo not given in full) | 27
